Results as given in ChEMBL document CHEMBL4145451, “1,3,5-triazaspiro[5.5]undeca-2,4-dienes as selective Mycobacterium tuberculosis dihydrofolate reductase inhibitors with potent whole cell activity” (Eur J Med Chem, 2018).

Key:
[1] = test system: Mycobacterium tuberculosis; assay: Antimycobacterial activity against Mycobacterium bovis BCG at 25 uM after 10 days by broth dilution method relative to control; assay type: functional, variant bovis BCG
[2] = test system: Mycobacterium tuberculosis; assay: Ratio of MIC90 for Mycobacterium bovis BCG over-expressing DHFR to MIC90 for Mycobacterium bovis BCG; assay type: functional, variant bovis BCG
[3] = test system: Mycobacterium tuberculosis; assay: Antimycobacterial activity against Mycobacterium bovis BCG after 10 days by broth dilution method; assay type: functional; conditions: variant bovis BCG, 240 h
In short: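 Broth microdilution. Mid-log cultures (OD600 0.4–0.6) were diluted and added to 2-fold serial compound dilutions in DMSO, giving a final 5 × 10^5 CFU/mL in 7H9-albumin-dextrose-catalase-glycerol-Tween 80. Plates were sealed and incubated at 37 °C for 10 days with shaking at 80 rpm. OD600 was read; MIC50 and MIC90 are the lowest concentrations giving 50% and 90% growth inhibition. Rifampicin and DMSO served as controls. Means of 3 independent experiments.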

| Compound | Activity [1] | Ratio [2] | MIC50 [3] | MIC90 [3] |
| --- | --- | --- | --- | --- |
| Cl.NC1=NC2(CCCCC2)N(Cc2cn(CCCOc3ccc4ccc(=O)oc4c3)nn2)C(N)=N1 | 7.8% |  |  |  |
| Cl.NC1=NC2(CCCCC2)N(Cc2cn(CCCc3ccccc3)nn2)C(N)=N1 | 5.4% |  |  |  |
| Cl.NC1=NC2(CCCCC2)N(c2ccc(OCc3cn(CCCOc4ccc5ccc(=O)oc5c4)nn3)cc2)C(N)=N1 | 88.4% | 25 - 30 | 0.02 µM | 0.2 µM |
| Cl.NC1=NC2(CCCCC2)N(Cc2cn(CC(=O)c3ccccc3)nn2)C(N)=N1 | 3.4% |  |  |  |
| Cl.NC1=NC2(CCCCC2)N(Cc2cn(CCOc3ccc4ccc(=O)oc4c3)nn2)C(N)=N1 | 5.8% |  |  |  |
| Cl.NC1=NC2(CCCCC2)N(c2ccc(OCc3cn(CC(=O)c4ccccc4)nn3)cc2)C(N)=N1 | 12.8% |  |  |  |
| Cl.NC1=NC2(CCCCC2)N(c2ccc(OCc3cn(CCOc4ccc5ccc(=O)oc5c4)nn3)cc2)C(N)=N1 | 84.8% |  | 0.2 µM | 1.56 µM |
| Nc1ccc(C(=O)O)c(O)c1 [AMINOSALICYLIC ACID] |  | 16 |  |  |
| Cl.NC1=NC2(CCCCC2)N(Cc2cn(CCc3ccccc3)nn2)C(N)=N1 | 4.7% |  |  |  |
| Cl.NC1=NC2(CCCCC2)N(c2ccc(OCc3cn(CCCCOc4ccc5ccc(=O)oc5c4)nn3)cc2)C(N)=N1 | 92.1% | 25 - 30 | 0.01 to 0.02 µM | 0.1 µM |
| Cl.NC1=NC2(CCCCC2)N(c2ccc(OCc3cn(CCc4ccccc4)nn3)cc2)C(N)=N1 | 25.6% |  |  |  |
| Cl.NC1=NC2(CCCCC2)N(Cc2cn(Cc3ccccc3)nn2)C(N)=N1 | 4.5% |  |  |  |
| Cl.NC1=NC2(CCCCC2)N(c2ccc(OCc3cn(CCCc4ccccc4)nn3)cc2)C(N)=N1 | 67.8% |  | 20.7 µM | > 100 µM |
| Cl.NC1=NC2(CCCCC2)N(c2ccc(OCc3cn(Cc4ccccc4)nn3)cc2)C(N)=N1 | 61.7% |  | 19.2 µM | > 100 µM |
| Cl.NC1=NC2(CCCCC2)N(Cc2cn(CCCCCOc3ccc4oc(=O)ccc4c3)nn2)C(N)=N1 | 6.7% |  |  |  |
